# High-throughput results as filed in PubChem.
# DENV2 CPE rescue: inhibitors of DENV2 cytopathic effect, primary screen, cell-based, plate reader, single concentration; DENV2-infected cells, cytopathic effect rescue; AID 651640, 2012; 350,000 tested, 1.7% active; CPE inhibition, % at 9.99 µM; in the data active = CPE inhibition above about 20%, passing the limit was not always enough; inconclusive = no clear call, values can overlap the other calls; tested in BHK-21 cells;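 note: 0% = median of neutral control wells and 100% = median of positive control wells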
# CAL PDZ FP-1: CAL PDZ peptide-binding inhibitors, primary screen, biochemical, fluorescence polarization, Cer-tagged CAL PDZ, HTS; inhibition, % at 20 µM; 330,000 tested, 0.02% active; Golgi-associated PDZ and coiled-coil motif-containing protein (Homo sapiens), Q9HD26; AID 504414, 2011; purified CAL PDZ, TMR-peptide fluorescence polarization, 1 h;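 active = highest replicate inhibition of at least 40%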;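 note: plate controls were DMSO neutral control wells for no effect and unlabeled competitor peptide control wells for full effect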
#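 Test system: purified CerCALP PDZ construct; Compound dosing: one concentration, 20 µM compound; Also added: TMR-labelled reporter peptide T*-PRC34 bound in PDZ groove; Read-out: inhibition from polarization loss; Controls: unlabelled peptide and DMSO controls; Signal: FP readout, S and P plane fluorescence; Incubation: 1 h at RT.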
# SIRT5 block: SIRT5 desuccinylase inhibitors, primary screen, biochemical, fluorescence imaging, single point, set 5; NAD-dependent protein deacylase sirtuin-5, mitochondrial (Homo sapiens), Q9NXA8; Purified SirT5, succinyl-peptide AMC, trypsin-coupled fluorescence; inhibition, % at 15 µM; 330,000 tested, 1.1% active; AID 652115, 2013; in the data active = inhibition above about 15%; inconclusive = no clear call, values can overlap the other calls
# CAL PDZ FP-2: untagged CAL PDZ binding inhibitors, primary screen, biochemical, fluorescence polarization, HTS; 300,000 tested, 0.92% active; Golgi-associated PDZ and coiled-coil motif-containing protein (Homo sapiens), Q9HD26; inhibition, % at 24.9 µM; purified CAL PDZ, TMR-peptide fluorescence polarization, 1 h; AID 602252, 2012;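 active = mean inhibition of at least 30% with at least half of replicates also reaching 30%; inconclusive = no clear call, values can overlap the other calls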;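 note: 0% = DMSO neutral control and 100% = excess unlabeled competitor peptide PRC23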
# S100A4 MyoIIA: inhibitors of S100A4-myosin IIA peptide binding, primary screen, biochemical, fluorescence polarization, TAMRA-MyoIIA peptide; Protein S100-A4 (Homo sapiens), P26447; inhibition, % at 10.7 µM; 360,000 tested, 0.14% active; AID 652163, 2013;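 active = mean inhibition of at least 70% across replicates, with every replicate also reaching that level; inconclusive = mean inhibition reaches 70% but some replicates fall short; inactive = mean inhibition below 70%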
#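 System – human S100A4 monomer protein, biochemical binding assay · Buffer or medium – Calcium-containing HEPES buffer, pH 7.2 · Timing – 5 min between mix addition and reading · Also added – TAMRA-labelled myosin IIA heavy-chain peptide probe, 5 nM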
# ERAP1 HTS inh: human ERAP1 aminopeptidase inhibitors, primary screen, biochemical, single point, plate reader; Endoplasmic reticulum aminopeptidase 1 (Homo sapiens), Q9NZ08; 340,000 tested, 0.15% active; inhibition, % at 10.7 µM; AID 652197, 2013; recombinant ERAP1, Leu-AMC fluorescence, 60 min;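 active = mean replicate inhibition of at least 30%, or all replicates individually reaching that 30% level; inactive = mean below 30% and not every replicate reaching it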;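 note: 0% = neutral control wells and 100% = L-leucinethiol positive control wells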
# Target sequence (Q9NZ08 whole entry, looked up): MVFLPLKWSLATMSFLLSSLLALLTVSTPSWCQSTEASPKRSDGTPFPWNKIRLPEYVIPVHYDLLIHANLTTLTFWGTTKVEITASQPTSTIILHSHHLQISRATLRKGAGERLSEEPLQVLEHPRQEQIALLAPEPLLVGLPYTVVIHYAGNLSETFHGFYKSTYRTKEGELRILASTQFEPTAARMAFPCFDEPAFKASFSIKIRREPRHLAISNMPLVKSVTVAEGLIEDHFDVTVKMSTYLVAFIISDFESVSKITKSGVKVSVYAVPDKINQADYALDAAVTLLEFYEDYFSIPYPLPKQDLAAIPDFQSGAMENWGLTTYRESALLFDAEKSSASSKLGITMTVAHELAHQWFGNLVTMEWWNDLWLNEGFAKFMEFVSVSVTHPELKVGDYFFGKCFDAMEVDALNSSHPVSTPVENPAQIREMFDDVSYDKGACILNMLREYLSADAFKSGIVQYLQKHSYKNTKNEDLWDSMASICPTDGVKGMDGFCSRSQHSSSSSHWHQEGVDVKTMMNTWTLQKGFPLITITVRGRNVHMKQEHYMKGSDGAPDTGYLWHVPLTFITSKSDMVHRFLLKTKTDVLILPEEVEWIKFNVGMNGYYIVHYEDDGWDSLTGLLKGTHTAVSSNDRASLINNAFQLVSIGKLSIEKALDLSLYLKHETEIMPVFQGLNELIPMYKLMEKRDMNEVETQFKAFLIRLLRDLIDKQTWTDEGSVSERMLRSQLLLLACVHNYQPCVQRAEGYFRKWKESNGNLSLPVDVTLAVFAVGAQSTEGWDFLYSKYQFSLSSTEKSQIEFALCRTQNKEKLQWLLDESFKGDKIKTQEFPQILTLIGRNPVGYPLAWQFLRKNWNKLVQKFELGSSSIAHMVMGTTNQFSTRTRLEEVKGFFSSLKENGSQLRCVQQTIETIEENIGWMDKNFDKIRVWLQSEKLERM
# Active calls of the source: *; u = inconclusive; x = no result shown. Hits are enriched below; roughly 2.9% of the tested compounds scored in any of these assays.
SMILES,DENV2 CPE rescue,CAL PDZ FP-1,SIRT5 block,CAL PDZ FP-2,S100A4 MyoIIA,ERAP1 HTS inh
O=C(NCc1ccc2c(c1)OCO2)c1nc(Cn2cc(Br)cn2)no1,1,-1,3,37*,2,0
COc1ccccc1NC(=O)N[C@@H]1C=C[C@H](CC(=O)NCc2ccc(Cl)c(Cl)c2)O[C@@H]1CO,7,x,0,x,-12,2
COCC(=O)Nc1ccc2c(c1)OC[C@@H](C)N(Cc1cncnc1)C[C@@H](C)[C@H](OC)CN(C)C2=O,22*,x,-1,x,23,x
CCCC(=O)Nc1ccc2c(c1)C(=O)N(C)C[C@H](OC)[C@H](C)CN(C(=O)c1ccccn1)[C@@H](C)CO2,4,x,-2,x,3,x
C[C@H]1CN([C@@H](C)CO)C(=O)CCCn2nncc2CO[C@H]1CN(C)Cc1ccc2c(c1)OCCN2C,-6,x,-1,x,-3,-4
Cc1nc(CCNC(=O)CC2C(=O)NCCN2CC(C)C)nc2c1CCC2 (centres undefined),44*,0,0,-4,-2,3
Cc1ccc(N/N=C(\C#N)C(=N)N2CCCCCC2)cc1,18,1,9,30*,-2,1
O=C(NC1CCCCCCC1O)c1ccccc1 (centres undefined),-4,-1,16*,1,-16,0
CN(C(=O)c1cccc(NC(=O)Cc2ccc(NC(=O)C3CCN(C(=O)C4CCCCC4)CC3)cc2)c1)C1CCCCC1,1,-3,25*,-5,-3,-1
CCOC(=O)[C@@H]1[C@H]2COc3ccc(Br)cc3[C@@H]2N2C(=O)N(c3ccc(C)cc3)C(=O)[C@]12C,51*,1,x,-3,-5,4
CN(C)CC(=O)N[C@@H]1CC[C@@H](CC(=O)NCc2ccccc2F)O[C@@H]1CO,x,x,2,x,-1,-1
Cc1noc(C)c1NC(=O)N(C)C[C@@H]1OCCCC[C@H](C)Oc2ccc(NC(=O)Nc3ccc(F)cc3)cc2C(=O)N([C@@H](C)CO)C[C@@H]1C,u,x,31*,x,3,2
Cc1ccc(S(=O)(=O)N2CC[C@@H]3[C@H]2c2cc(C#Cc4ccc(F)cc4)ccc2N[C@@H]3CO)cc1,29*,x,4,x,0,-2
CN1CCN(C(=O)C[C@@H]2CC[C@H]3[C@@H](COC[C@@H](O)CN3CC3CC3)O2)CC1,16,x,-4,x,7,-1
CN1CCN(C(=O)C[C@H]2C[C@@H]3c4cc(NC(=O)Cc5ccncc5)ccc4O[C@@H]3[C@H](CO)O2)CC1,-4,x,-1,x,-27,-5
CCCNC(=O)N1CC2(C1)CN(Cc1ccccn1)[C@@H](CO)c1c2c2ccc(OC)cc2n1C,9,x,0,x,1,7
O=C(NCc1cccs1)c1ccccc1,x,-1,x,-6,x,x
COCC(=O)Nc1ccc2c(c1)[C@@H]1C[C@@H](CC(=O)N(C)C)O[C@H](CO)[C@@H]1O2,18,x,x,x,-6,x
OCCN(CCO)CC(O)CN(c1ccccc1)c1ccccc1 (centres undefined),-1,2,-2,3,6,3
COc1ccc(NC(C)=O)cc1NC(=O)c1ccc(C#N)cc1,17,-2,-2,31*,-9,-1
CCN(CC)CCn1c(=S)[nH]c2ccc(Br)cc2c1=O,0,4,1,87*,-10,-1
O=C(O)c1ccc(NS(=O)(=O)c2ccc3c(c2)C2C=CCC2C(c2ccccc2F)N3)cc1 (centres undefined),1,0,51*,1,-3,6
O=C(N/N=C/c1ccc[nH]1)c1ccccc1OCc1ccc(F)cc1,1,-1,22*,x,2,x
